# Experimental data published in ChEMBL document CHEMBL1255409, “In vitro activity of ceftaroline against 623 diverse strains of anaerobic bacteria” (2010).
# How the values were obtained:
# [1] = tested on: Phocaeicola vulgatus; test: Antimicrobial activity against Bacteroides vulgatus under anaerobic conditions after 44 hrs by CLSI-M11-47 protocol based agar dilution method; format: functional
# Outline: (§1)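 Reference agar dilution per CLSI M11-A7 with plates made on test day. Clinical isolates were stored at −70°C in 20% skim milk, subcultured twice, and 48-h cell paste was suspended in brucella broth to 0.5 McFarland. About 10^5 CFU/spot was applied with a Steers replicator. Plates were incubated 44 h at 37°C anaerobically. MIC was the lowest concentration giving complete inhibition or marked growth reduction versus the drug-free control.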
# [2] = tested on: [Clostridium] innocuum; test: Antimicrobial activity against Clostridium […] under anaerobic conditions after 44 hrs by CLSI-M11-47 protocol based agar dilution method; format: functional; outline: as §1
# [3] = tested on: Fusobacterium mortiferum; test: Antimicrobial activity against Fusobacterium mortiferum under anaerobic conditions after 44 hrs by CLSI-M11-47 protocol based agar dilution method; format: functional; outline: as §1
# [4] = tested on: Parvimonas micra; test: Antimicrobial activity against Parvimonas micra under anaerobic conditions after 44 hrs by CLSI-M11-47 protocol based agar dilution method; format: functional
# Outline: (§2)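 Clinical isolates were stored at −70°C in 20% skim milk and identified phenotypically or by partial 16S rRNA sequencing. Each strain was subcultured twice from frozen stock. Cell paste from 48-h cultures was suspended in brucella broth to a 0.5 McFarland standard. About 10^5 CFU per spot were applied by Steers replicator to agar dilution plates prepared on the day of testing. Plates were incubated 44 h at 37°C in an anaerobic chamber. MIC was taken as the lowest concentration giving complete inhibition or marked reduction of growth versus the drug-free control.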
# [5] = tested on: Fusobacterium nucleatum; test: Antimicrobial activity against Fusobacterium nucleatum under anaerobic conditions after 44 hrs by CLSI-M11-47 protocol based agar dilution method; format: functional; outline: as §2
# [6] = tested on: Actinomyces neuii subsp. anitratus; test: Antimicrobial activity against Actinomyces neuii subsp. anitratus under anaerobic conditions after 44 hrs by CLSI-M11-47 protocol based agar dilution method; format: functional, Winkia neuii subsp. anitrata; settings: Winkia neuii; outline: as §1
# [7] = tested on: Peptostreptococcus anaerobius; test: Antimicrobial activity against Peptostreptococcus anaerobius under anaerobic conditions after 44 hrs by CLSI-M11-47 protocol based agar dilution method; format: functional; outline: as §2
# [8] = tested on: Prevotella denticola; test: Antimicrobial activity against Prevotella denticola under anaerobic conditions after 44 hrs by CLSI-M11-47 protocol based agar dilution method; format: functional; outline: as §2
# [9] = tested on: Lacticaseibacillus rhamnosus; test: Antimicrobial activity against Lactobacillus rhamnosus under anaerobic conditions after 44 hrs by CLSI-M11-47 protocol based agar dilution method; format: functional; outline: as §2
# [10] = tested on: Eubacterium contortum; test: Antimicrobial activity against Eubacterium contortum under anaerobic conditions after 44 hrs by CLSI-M11-47 protocol based agar dilution method; format: functional; settings: Faecalicatena contorta; outline: as §1
# [11] = tested on: Clostridium celerecrescens; test: Antimicrobial activity against Clostridium celerecrescens under anaerobic conditions after 44 hrs by CLSI-M11-47 protocol based agar dilution method; format: functional; settings: Lacrimispora celerecrescens; outline: as §1
# [12] = tested on: Clostridium paraputrificum; test: Antimicrobial activity against Clostridium paraputrificum under anaerobic conditions after 44 hrs by CLSI-M11-47 protocol based agar dilution method; format: functional; outline: as §1
# [13] = tested on: Anaerococcus octavius; test: Antimicrobial activity against Anaerococcus octavius under anaerobic conditions after 44 hrs by CLSI-M11-47 protocol based agar dilution method; format: functional; outline: as §1
# [14] = tested on: Clostridium cadaveris; test: Antimicrobial activity against Clostridium cadaveris under anaerobic conditions after 44 hrs by CLSI-M11-47 protocol based agar dilution method; format: functional; outline: as §1
# [15] = tested on: Slackia exigua; test: Antimicrobial activity against Slackia exigua under anaerobic conditions after 44 hrs by CLSI-M11-47 protocol based agar dilution method; format: functional; outline: as §2
# [16] = tested on: Prevotella nanceiensis; test: Antimicrobial activity against Prevotella nanceiensis under anaerobic conditions after 44 hrs by CLSI-M11-47 protocol based agar dilution method; format: functional; settings: Hoylesella nanceiensis; outline: as §2
# [17] = tested on: Clostridium hylemonae; test: Antimicrobial activity against Clostridium hylemonae under anaerobic conditions after 44 hrs by CLSI-M11-47 protocol based agar dilution method; format: functional; outline: as §1
# [18] = tested on: Lacrimispora sphenoides; test: Antimicrobial activity against Clostridium sphenoides under anaerobic conditions after 44 hrs by CLSI-M11-47 protocol based agar dilution method; format: functional; outline: as §1
# [19] = tested on: Prevotella bivia; test: Antimicrobial activity against Prevotella bivia under anaerobic conditions after 44 hrs by CLSI-M11-47 protocol based agar dilution method; format: functional; outline: as §2
# [20] = tested on: Anaerococcus tetradius; test: Antimicrobial activity against Anaerococcus tetradius under anaerobic conditions after 44 hrs by CLSI-M11-47 protocol based agar dilution method; format: functional; outline: as §1
# [21] = tested on: Bacteroides uniformis; test: Antimicrobial activity against Bacteroides uniformis under anaerobic conditions after 44 hrs by CLSI-M11-47 protocol based agar dilution method; format: functional; outline: as §1
# [22] = tested on: Prevotella oris; test: Antimicrobial activity against Prevotella oris under anaerobic conditions after 44 hrs by CLSI-M11-47 protocol based agar dilution method; format: functional; settings: Segatella oris; outline: as §2
# [23] = tested on: Prevotella buccae; test: Antimicrobial activity against Prevotella buccae under anaerobic conditions after 44 hrs by CLSI-M11-47 protocol based agar dilution method; format: functional; settings: Segatella buccae; outline: as §2
# [24] = tested on: Paeniclostridium sordellii; test: Antimicrobial activity against Clostridium sordellii under anaerobic conditions after 44 hrs by CLSI-M11-47 protocol based agar dilution method; format: functional; settings: Paraclostridium sordellii; outline: as §1
# [25] = tested on: Gemella morbillorum; test: Antimicrobial activity against Gemella morbillorum under anaerobic conditions after 44 hrs by CLSI-M11-47 protocol based agar dilution method; format: functional; outline: as §2
# [26] = tested on: Solobacterium moorei; test: Antimicrobial activity against Solobacterium moorei under anaerobic conditions after 44 hrs by CLSI-M11-47 protocol based agar dilution method; format: functional; outline: as §2
# [27] = tested on: Eubacterium saburreum; test: Antimicrobial activity against Eubacterium saburreum under anaerobic conditions after 44 hrs by CLSI-M11-47 protocol based agar dilution method; format: functional; settings: Lachnoanaerobaculum saburreum; outline: as §1
# [28] = tested on: Porphyromonas somerae; test: Antimicrobial activity against Porphyromonas somerae under anaerobic conditions after 44 hrs by CLSI-M11-47 protocol based agar dilution method; format: functional; outline: as §2
# [29] = tested on: Hoylesella loescheii; test: Antimicrobial activity against Prevotella loescheii under anaerobic conditions after 44 hrs by CLSI-M11-47 protocol based agar dilution method; format: functional; outline: as §2
# [30] = tested on: Parabacteroides distasonis; test: Antimicrobial activity against Bacteroides distasonis under anaerobic conditions after 44 hrs by CLSI-M11-47 protocol based agar dilution method; format: functional; outline: as §1
# [31] = tested on: Cutibacterium acnes; test: Antimicrobial activity against Propionibacterium acnes under anaerobic conditions after 44 hrs by CLSI-M11-47 protocol based agar dilution method; format: functional; outline: as §2
# [32] = tested on: Bacteroides fragilis; test: Antimicrobial activity against Bacteroides fragilis spp. under anaerobic conditions after 44 hrs by CLSI-M11-47 protocol based agar dilution method; format: functional; outline: as §1
smiles,measurement,setting,value
Cc1ncc([N+](=O)[O-])n1CCO [METRONIDAZOLE],MIC50,[1],1 µg/mL
same,MIC90,[1],2 µg/mL
same,MIC50,[2],1 µg/mL
same,MIC90,[2],4 µg/mL
same,MIC50,[3],0.5 µg/mL
same,MIC90,[3],1 µg/mL
same,MIC50,[4],0.25 µg/mL
same,MIC90,[4],0.25 µg/mL
same,MIC50,[5],≤ 0.03 µg/mL
same,MIC90,[5],0.25 µg/mL
same,MIC50,[6],> 32 µg/mL
same,MIC90,[6],> 32 µg/mL
same,MIC50,[7],0.5 µg/mL
same,MIC90,[7],1 µg/mL
same,MIC50,[8],0.5 µg/mL
same,MIC90,[8],2 µg/mL
same,MIC50,[9],> 64 µg/mL
same,MIC90,[9],> 64 µg/mL
same,MIC50,[10],0.5 µg/mL
same,MIC90,[10],1 µg/mL
same,MIC50,[11],0.5 µg/mL
same,MIC90,[11],4 µg/mL
same,MIC50,[12],0.5 µg/mL
same,MIC90,[12],4 µg/mL
same,MIC50,[13],1 µg/mL
same,MIC90,[13],4 µg/mL
same,MIC50,[14],0.5 µg/mL
same,MIC90,[14],4 µg/mL
same,MIC50,[15],0.5 µg/mL
same,MIC90,[15],1 µg/mL
same,MIC50,[16],0.5 µg/mL
same,MIC90,[16],2 µg/mL
same,MIC50,[17],0.5 µg/mL
same,MIC90,[17],4 µg/mL
same,MIC50,[18],0.5 µg/mL
same,MIC90,[18],4 µg/mL
same,MIC50,[19],1 µg/mL
same,MIC90,[19],2 µg/mL
same,MIC50,[20],1 µg/mL
same,MIC90,[20],2 µg/mL
same,MIC50,[21],1 µg/mL
same,MIC90,[21],2 µg/mL
same,MIC50,[22],0.5 µg/mL
same,MIC90,[22],2 µg/mL
same,MIC50,[23],0.5 µg/mL
same,MIC90,[23],1 µg/mL
same,MIC50,[24],0.5 µg/mL
same,MIC90,[24],4 µg/mL
same,MIC50,[25],1 µg/mL
same,MIC90,[25],4 µg/mL
same,MIC50,[26],0.5 µg/mL
same,MIC90,[26],1 µg/mL
same,MIC50,[27],0.5 µg/mL
same,MIC90,[27],1 µg/mL
same,MIC50,[28],0.5 µg/mL
same,MIC90,[28],0.5 µg/mL
same,MIC50,[29],0.5 µg/mL
same,MIC90,[29],2 µg/mL
same,MIC50,[30],1 µg/mL
same,MIC90,[30],2 µg/mL
same,MIC50,[31],> 32 µg/mL
same,MIC90,[31],> 32 µg/mL
same,MIC50,[32],1 µg/mL
same,MIC90,[32],2 µg/mL
